RBBP9 inhibitor: blocks human serine hydrolase RBBP9. 220,000 tested, 0.2% active. recombinant RBBP9, FP-Rh probe fluorescence polarization. inhibition, % at 7.94 µM. AID 1515. O75884;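 active = inhibition above the campaign mean of all tested compounds plus 3 SD, cut at about 14% in these data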;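 also: plate controls were DMSO wells with RBBP9 for no effect and wells lacking RBBP9 protein for full effect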
Target sequence (O75884 whole entry, looked up): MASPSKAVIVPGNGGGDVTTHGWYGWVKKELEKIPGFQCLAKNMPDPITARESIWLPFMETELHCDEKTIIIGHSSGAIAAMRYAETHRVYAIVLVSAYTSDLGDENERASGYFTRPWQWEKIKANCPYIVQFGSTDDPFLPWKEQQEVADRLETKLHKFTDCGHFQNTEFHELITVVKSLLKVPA
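Test system – recombinant human RBBP9 · Input – RBBP9 2.5 µM in dispensing solution, pre-mixing · Medium – Tris buffer pH 8.0, NaCl, Pluronic · Schedule – preincubation 30 min plus labeling 45 min at 25 °C · Measured by – fluorescence polarization · Measure – % inhibition · Controls – DMSO and no-protein wells · Replicates – one well per compound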
Furin inhibitor: inhibitors of human furin; P09958; purified furin, fluorogenic substrate cleavage; inhibition, % at 20 µM or 30 µM; 220,000 tested, 0.061% active; in the data active = inhibition above about 25%
NCF1 inh: p47phox (human) inhibition; 220,000 tested, 0.53% active; inhibition, % at 24.7 µM; p47phox/p22phox peptide binding, fluorescence polarization, 2 h; P14598;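 active = inhibition above about 30%, limit read from the data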;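 also: 0% = p47phox with labelled peptide and 100% = labelled peptide alone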
Target sequence (P14598 whole entry, looked up): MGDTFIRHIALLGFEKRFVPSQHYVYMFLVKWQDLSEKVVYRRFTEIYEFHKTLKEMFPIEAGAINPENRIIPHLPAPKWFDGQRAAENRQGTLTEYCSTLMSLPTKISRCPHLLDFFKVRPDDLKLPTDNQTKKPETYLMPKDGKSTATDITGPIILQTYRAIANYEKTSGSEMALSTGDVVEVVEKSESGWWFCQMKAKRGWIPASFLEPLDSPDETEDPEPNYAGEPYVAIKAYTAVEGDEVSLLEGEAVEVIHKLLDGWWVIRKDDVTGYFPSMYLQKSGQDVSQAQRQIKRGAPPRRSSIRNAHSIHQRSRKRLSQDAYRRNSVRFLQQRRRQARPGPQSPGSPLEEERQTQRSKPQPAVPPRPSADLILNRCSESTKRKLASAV
m-calpain inh: inhibitors of pig calpain II. AID 1236. 220,000 tested, 0.37% active. purified calpain II, fluorogenic peptide substrate, 30 min. inhibition, % at 16 µM;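 active = inhibition above about 50%, limit read from the data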
Starred values were filed as active, the others as inactive; x = no result shown. Hits are enriched below; roughly 1.1% of the tested compounds scored in any of these assays.

SMILES | RBBP9 inhibitor | Furin inhibitor | NCF1 inh | m-calpain inh
Fc1ccc2c(c1)/C(=N/Nc1ccccn1)CCS2 | -5 | -1 | -10 | 24
Nc1nonc1C(=O)NCCNCc1cc(Br)ccc1OCc1ccccc1F | 1 | -5 | -10 | 75*
CCC(C)c1ccccc1NC(=O)COC(=O)C1=COCCO1 (stereo not drawn) | 2 | -24 | -6 | 0
COc1ccc(NC(=O)CSc2nnc(NC(=O)c3ccc(S(=O)(=O)N4CCOCC4)cc3)s2)cc1 | -8 | -5 | 3 | 12
O=C(CCCn1c(=O)[nH]c2ccsc2c1=O)Nc1ccc(F)cc1 | -8 | -26 | 1 | -5
c1ccc(CC2=NCCN2)cc1 | 1 | -9 | 54* | 24
CCO[C@H]1OC(C(=O)N2CCOCC2)=C[C@@H](c2ccc(Br)cc2)[C@@H]1CCCO | -1 | -26 | -11 | -11
CCOC(=O)CSc1nc(C(C)(C)C)nc2ccccc12 | -8 | -13 | 0 | 0
Cc1ccccc1C(=O)N=c1sccn1C | -6 | -15 | 110* | -17
CCCc1ccc(C(=O)NNc2ccccc2F)cc1 | -6 | -16 | -7 | -12
Cc1ccccc1/C(N)=N/OC(=O)c1cccs1 | -5 | -9 | -12 | -11
CC(C)n1c(=O)[nH][nH]c1=S | -7 | -13 | 43* | -3
Fc1cccc(CN2CCN(c3nc4nonc4nc3NC3CC3)CC2)c1 | -3 | -12 | -13 | 9
COc1cc2oc(-c3ccc(O)cc3)cc(=O)c2c(O)c1OC | x | -25 | 41* | -5
Cc1[nH]n(-c2ccccc2)c(=O)c1CCOC(=O)c1cccc(C(F)(F)F)c1 | -4 | -7 | -1 | -1
O=C(c1ccco1)N1CCN(c2ncnc3scc(-c4cccs4)c23)CC1 | -2 | -21 | -13 | -21
O=S(N1CCc2ccccc21)C12CC3CC(CC(C3)C1)C2 (stereo not drawn) | -4 | -9 | 0 | 103*
CCOC(=O)CCc1c(C)c2ccc(OCc3cc([N+](=O)[O-])ccc3OC)cc2oc1=O | -4 | -5 | -24 | 7
Cn1c(N)c(C(=O)COC(=O)C2CCC(C(C)(C)C)CC2)c(=O)n(C)c1=O (stereo not drawn) | -3 | -20 | -5 | 110*
O=C(NCc1ccccn1)C(=O)C1C(=O)Nc2ccccc21 (stereo not drawn) | 5 | -16 | 39* | 16
Cc1cc(N)c2cc(NC(=O)/C=C/c3ccccc3Cl)ccc2n1 | -14 | 15 | 97* | 13
O=C(CSc1nnc2c(n1)[nH]c1ccccc12)Nc1ccc(S(=O)(=O)Nc2ncccn2)cc1 | -4 | -9 | -15 | -18
CCNC(=S)N1CCn2cccc2C1c1ccc(F)cc1 (stereo not drawn) | -1 | -27 | 40* | 1
O=C(COC(=O)c1ccc2c(c1)C(=O)N(c1cccc3ncccc13)C2=O)c1ccc(Cl)cc1 | 0 | -17 | 56* | -22
CCOC(=O)CCNC(=O)Nc1ccc2nc(C)n(Cc3cccc(Cl)c3)c(=O)c2c1 | -6 | -3 | -8 | 66*
SMILES | RBBP9 inhibitor | Furin inhibitor | NCF1 inh | m-calpain inh
CCN1CCN(C(=O)C(N)Cc2ccccc2)CC1 (stereo not drawn) | 9 | -15 | -9 | -8
Cc1nc(-c2ccc(S(=O)(=O)Nc3ccc(Br)cc3Cl)s2)cs1 | 0 | 2 | -20 | 63*
C=CCOC(=O)c1cc(-c2ccc(/C=C3\C(=O)NC(=O)C(C#N)=C3C)o2)ccc1Cl | -1 | 4 | 39* | -113
CCn1c(=O)cc(OCC(=O)NCCCN2CC(C)CC(C)C2)c2ccccc21 (stereo not drawn) | 0 | -16 | 68* | -35
CN(CC(=O)Nc1cccc2ccccc12)C(=O)c1cccc(S(=O)(=O)N(C)C)c1 | -6 | -32 | -19 | -17
O=C(CCC1CCCN(C(=O)CCCc2ccccc2)C1)N1CCN(c2ccccn2)CC1 (stereo not drawn) | -5 | 5 | 95* | -85
N#CC(c1ccccc1)(c1ncc(C(F)(F)F)cc1Cl)N1CCOCC1 (stereo not drawn) | -7 | -28 | 42* | -25
CCc1c(C)nc2c(OC)cccc2c1SCCC(=O)O | -3 | -3 | 2 | -91
CCOc1ccc2nc(COC(=O)c3ccco3)c(C(C)=O)[n+]([O-])c2c1 | -1 | -20 | 48* | -1
O=C(NCc1ccccc1Cl)C1CCCN(c2nc3ccsc3c(=O)s2)C1 (stereo not drawn) | -9 | -23 | 0 | 53*
CCOc1cc(N2CCOCC2)c(OCC)cc1NC(=O)CCS(=O)(=O)c1ccc(Cl)cc1 | -3 | -12 | -10 | -2
CCOc1cccc2cc(-c3nnc(NCc4ccc5c(c4)OCO5)s3)c(=O)oc12 | -2 | -15 | 67* | -132
O=c1[nH]nc(SCc2nc3ccccc3s2)n1C1CC1 | -5 | -24 | -3 | -30
O=C(CSc1nnc(SCc2cccc3ccccc23)s1)N=Nc1c(O)[nH]c2ccccc12 | -7 | -17 | 32* | -79
O=c1c2oc3nc4c(cc3c2ncn1CCCc1ccccc1)CCCC4 | -3 | -10 | 0 | 8
O=C(CSc1ncc(-c2ccccc2)[nH]1)Nc1ccccc1 | -7 | -19 | 33* | 9
Cc1cc(C)c2c(c1)NC(c1cc3c(cc1Br)OCO3)C1CC=CC21 (stereo not drawn) | -2 | -26 | -19 | -20
COc1cc2c(cc1NC(=S)NC(=O)/C=C/c1ccc(OC)c(OC)c1)oc1ccccc12 | 4 | -5 | 37* | 29
CCOC(=O)C1(Cc2ccccc2Cl)CCN(C(=O)CCn2ccnc2C)CC1 | -8 | -14 | 3 | 38
C=CCc1cccc(/C=N/NC(=O)CCCNc2ccc(C)cc2)c1O | -7 | -13 | 94* | 21
Cc1cccc(C(=O)OCc2cncs2)c1 | -5 | -26 | -3 | 33
CO/N=C/C1CCN(c2ncc(C(F)(F)F)cc2Cl)C1=O (stereo not drawn) | -5 | -11 | -8 | 27
Cc1cccc(N=Nc2c(C)c(C#N)c(O)[nH]c2=O)c1 | -4 | -7 | 79* | -5
O=C1Nc2ccccc2/C1=N/N=C/c1ccc(-c2ccc([N+](=O)[O-])cc2)o1 | 6 | -26 | 51* | 41
CCOC(=O)C1CCN(C(=O)CSc2nccc(C)n2)CC1 | -3 | -26 | -13 | -6
SMILES | RBBP9 inhibitor | Furin inhibitor | NCF1 inh | m-calpain inh
Cc1ccc(C(=O)N2N=C(CC(C)C)CC2(O)C(F)(F)F)o1 (stereo not drawn) | -3 | -7 | -17 | 6
N#Cc1cc(-c2ccccc2)nn1-c1ccccc1 | -10 | -14 | 34* | -7
O=C(O)c1cccc(N/N=C/c2ccc(F)c(F)c2)c1 | 0 | 2 | -5 | 2
Cc1ccc(NC(=O)CSc2nsc(SCC(=O)Nc3ccc(C)cc3C)c2C#N)c(C)c1 | -11 | -16 | 8 | 51*
CCOC(=O)N1CCN(C(=O)c2ccc(NS(C)(=O)=O)cc2)CC1 | -9 | -7 | 13 | 50*
CC1=C(C(=O)N2CCN(c3cc(C)ccc3C)CC2)C2(CCC(C)CC2)OC1=O (stereo not drawn) | -5 | -13 | -4 | -16
O=C(/C=C/c1ccc2c(c1)OCO2)c1ccc(F)cc1 | -1 | -6 | 2 | -12
CCOC(=O)C1CCCN(C(=O)CSc2ccc(NC(C)=O)cc2)C1 (stereo not drawn) | -10 | -25 | -3 | 63*
NS(=O)(=O)c1ccc(NC(=S)Nc2ccn(Cc3cccc4ccccc34)n2)cc1 | -28 | -21 | -13 | 3
CCOc1cc(N2CCOCC2)c(OCC)cc1NS(=O)(=O)c1ccc(Cl)s1 | -4 | -20 | 59* | -1
CCCOc1ccc(Oc2nc(-c3ccncc3)nc3ccccc23)cc1 | -4 | -13 | -8 | 18
COCCCNC1=C(Cl)C(=O)c2ccccc2C1=O | 1 | 4 | -10 | 1
